In ChEMBL document CHEMBL5724801, “EUbOPEN Chemogenomics Library - Multiplex” (2024):
Where “and” joins values, the source holds several entries; their conditions need not be identical. Equal values may be shown once.

Tested on: Fibroblast
Assay: Multiplex assay against human fibroblast
Type: toxicity, cell-based
Procedure, shortened: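 Cells stained live at seeding with Hoechst33342, BioTracker Green Microtubule Cytoskeleton Dye, MitoTracker Red and Annexin V Alexa Fluor 680 were imaged on a CQ1 microscope at 37°C and 5% CO2 after compound addition. Their classification by CellPathfinder machine-learning gating ran from Hoechst high-intensity objects versus normal cells, to healthy, pyknosed or fragmented nuclei among normal cells, to mitotic or apoptotic among pyknosed cells. Tubulin, mitochondrial-mass and membrane-permeability phenotypes are per cents of healthy-nucleus cells.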

[1] = 12 h, 1 µM, compound concentration 1 uM
[2] = 12 h, 10 µM, compound concentration 10 uM
[3] = 24 h, 1 µM, compound concentration 1 uM
[4] = 24 h, 10 µM, compound concentration 10 uM
[5] = 48 h, 1 µM, compound concentration 1 uM
[6] = 48 h, 10 µM, compound concentration 10 uM

COc1cc2nc(N3CCN(C(=O)COc4c(OC)cccc4C(C)C)CC3)nc(N)c2cc1OC.Cl.Cl
Population Apoptotic (%) [1]: 50% and 36% | Population Fragmented Nuclei (%) [1]: 17% and 39% | Population Healthy Nuclei (%) [1]: 51% and 42% | Population Hoechst High Intensity Objects (%) [1]: 4% and 9% | Population Membrane Permeable-Phenotype (%) [1]: 3% and 5% | Population Mitochondria Different-Phenotype (%) [1]: 6% and 7% | Population Mitotic Cells (%) [1]: 50% and 63% | Population Normal (%) [1]: 95% and 90% | Population Pyknosed Nuclei (%) [1]: 30% and 18% | Population Tubulin-Different-Phenotype (%) [1]: 40% and 43% | Total Cell Count [1]: 123 and 182 | Population Apoptotic (%) [2]: 33% and 29% | Population Fragmented Nuclei (%) [2]: 13% and 22% | Population Healthy Nuclei (%) [2]: 47% and 46% | Population Hoechst High Intensity Objects (%) [2]: 20% and 10% | Population Membrane Permeable-Phenotype (%) [2]: 0% and 4% | Population Mitochondria Different-Phenotype (%) [2]: 15% and 8% | Population Mitotic Cells (%) [2]: 66% and 70% | Population Normal (%) [2]: 79% and 89% | Population Pyknosed Nuclei (%) [2]: 38% and 30% | Population Tubulin-Different-Phenotype (%) [2]: 63% and 56% | Total Cell Count [2]: 346 and 283 | Population Apoptotic (%) [3]: 68% and 57% | Population Fragmented Nuclei (%) [3]: 23% and 40% | Population Healthy Nuclei (%) [3]: 58% and 42% | Population Hoechst High Intensity Objects (%) [3]: 3% and 11% | Population Membrane Permeable-Phenotype (%) [3]: 1% and 5% | Population Mitochondria Different-Phenotype (%) [3]: 9% and 11% | Population Mitotic Cells (%) [3]: 31% and 42% | Population Normal (%) [3]: 96% and 88% | Population Pyknosed Nuclei (%) [3]: 17% | Population Tubulin-Different-Phenotype (%) [3]: 39% and 50% | Total Cell Count [3]: 128 and 180 | Population Apoptotic (%) [4]: 40% and 33% | Population Fragmented Nuclei (%) [4]: 13% and 25% | Population Healthy Nuclei (%) [4]: 45% and 40% | Population Hoechst High Intensity Objects (%) [4]: 39% and 23% | Population Membrane Permeable-Phenotype (%) [4]: 0% and 4% | Population Mitotic Cells (%) [4]: 60% and 66% | Population Normal (%) [4]: 60% and 76% | Population Pyknosed Nuclei (%) [4]: 41% and 34% | Population Tubulin-Different-Phenotype (%) [4]: 38% and 47% | Total Cell Count [4]: 344 and 273 | Population Apoptotic (%) [5]: 65% and 42% | Population Fragmented Nuclei (%) [5]: 31% and 45% | Population Healthy Nuclei (%) [5]: 51% and 43% | Population Hoechst High Intensity Objects (%) [5]: 4% and 10% | Population Membrane Permeable-Phenotype (%) [5]: 0% and 8% | Population Mitochondria Different-Phenotype (%) [5]: 11% and 10% | Population Mitotic Cells (%) [5]: 35% and 57% | Population Normal (%) [5]: 96% and 89% | Population Pyknosed Nuclei (%) [5]: 16% and 11% | Population Tubulin-Different-Phenotype (%) [5]: 30% and 57% | Total Cell Count [5]: 125 and 193 | Population Apoptotic (%) [6]: 45% and 30% | Population Fragmented Nuclei (%) [6]: 12% and 33% | Population Healthy Nuclei (%) [6]: 45% and 33% | Population Hoechst High Intensity Objects (%) [6]: 52% and 31% | Population Membrane Permeable-Phenotype (%) [6]: 2% and 9% | Population Mitochondria Different-Phenotype (%) [6]: 10% and 0% | Population Mitotic Cells (%) [6]: 54% and 69% | Population Normal (%) [6]: 47% and 68% | Population Pyknosed Nuclei (%) [6]: 42% and 33% | Population Tubulin-Different-Phenotype (%) [6]: 42% and 43% | Total Cell Count [6]: 358 and 311

CCCCCC(O)/C=C/[C@H]1C(=O)CC(O)C1C/C=C\CCCC(=O)O (stereo partly specified)
Population Apoptotic (%) [1]: 52% and 50% | Population Fragmented Nuclei (%) [1]: 24% and 40% | Population Healthy Nuclei (%) [1]: 65% and 41% | Population Hoechst High Intensity Objects (%) [1]: 1% and 2% | Population Membrane Permeable-Phenotype (%) [1]: 0% and 7% | Population Mitotic Cells (%) [1]: 47% and 50% | Population Normal (%) [1]: 98% and 97% | Population Pyknosed Nuclei (%) [1]: 10% and 18% | Population Tubulin-Different-Phenotype (%) [1]: 19% and 52% | Total Cell Count [1]: 172 and 169 | Population Apoptotic (%) [2]: 42% and 34% | Population Fragmented Nuclei (%) [2]: 16% and 20% | Population Healthy Nuclei (%) [2]: 69% and 56% | Population Hoechst High Intensity Objects (%) [2]: 0% and 2% | Population Membrane Permeable-Phenotype (%) [2]: 0% and 3% | Population Mitochondria Different-Phenotype (%) [2]: 1% and 7% | Population Mitotic Cells (%) [2]: 57% and 65% | Population Normal (%) [2]: 99% and 97% | Population Pyknosed Nuclei (%) [2]: 13% and 23% | Population Tubulin-Different-Phenotype (%) [2]: 16% and 41% | Total Cell Count [2]: 139 and 101 | Population Apoptotic (%) [3]: 35% and 50% | Population Fragmented Nuclei (%) [3]: 20% and 41% | Population Healthy Nuclei (%) [3]: 70% and 50% | Population Hoechst High Intensity Objects (%) [3]: 0% and 1% | Population Membrane Permeable-Phenotype (%) [3]: 0% and 4% | Population Mitochondria Different-Phenotype (%) [3]: 2% and 10% | Population Mitotic Cells (%) [3]: 64% and 50% | Population Normal (%) [3]: 99% and 98% | Population Pyknosed Nuclei (%) [3]: 8% | Population Tubulin-Different-Phenotype (%) [3]: 21% and 47% | Total Cell Count [3]: 169 and 184 | Population Apoptotic (%) [4]: 61% and 33% | Population Fragmented Nuclei (%) [4]: 17% and 18% | Population Healthy Nuclei (%) [4]: 72% and 59% | Population Hoechst High Intensity Objects (%) [4]: 2% and 4% | Population Membrane Permeable-Phenotype (%) [4]: 1% and 3% | Population Mitochondria Different-Phenotype (%) [4]: 3% and 1% | Population Mitotic Cells (%) [4]: 38% and 66% | Population Normal (%) [4]: 97% and 95% | Population Pyknosed Nuclei (%) [4]: 9% and 21% | Population Tubulin-Different-Phenotype (%) [4]: 21% and 29% | Total Cell Count [4]: 138 and 101 | Population Apoptotic (%) [5]: 50% and 30% | Population Fragmented Nuclei (%) [5]: 27% and 47% | Population Healthy Nuclei (%) [5]: 66% and 46% | Population Hoechst High Intensity Objects (%) [5]: 3% and 2% | Population Membrane Permeable-Phenotype (%) [5]: 0% and 3% | Population Mitochondria Different-Phenotype (%) [5]: 2% and 7% | Population Mitotic Cells (%) [5]: 50% and 70% | Population Normal (%) [5]: 96% and 97% | Population Pyknosed Nuclei (%) [5]: 5% | Population Tubulin-Different-Phenotype (%) [5]: 19% and 42% | Total Cell Count [5]: 175 and 186 | Population Apoptotic (%) [6]: 63% and 33% | Population Fragmented Nuclei (%) [6]: 17% and 30% | Population Healthy Nuclei (%) [6]: 74% and 61% | Population Hoechst High Intensity Objects (%) [6]: 4% and 0% | Population Membrane Permeable-Phenotype (%) [6]: 0% and 6% | Population Mitochondria Different-Phenotype (%) [6]: 0% and 3% | Population Mitotic Cells (%) [6]: 36% and 66% | Population Normal (%) [6]: 95% and 99% | Population Pyknosed Nuclei (%) [6]: 8% | Total Cell Count [6]: 141 and 104

CC(=O)NCC(=O)N1[C@@H]2CC[C@H]1c1ccc(Nc3ncc(C(F)(F)F)c(NC4CCC4)n3)cc12 [PF-03814735]
Population Apoptotic (%) [1]: 14.81% and 22.73% | Population Fragmented Nuclei (%) [1]: 12.78% and 6.01% | Population Healthy Nuclei (%) [1]: 72.22% and 81.97% | Population Hoechst High Intensity Objects (%) [1]: 0% | Population Membrane Permeable-Phenotype (%) [1]: 4.62% and 4% | Population Mitochondria Different-Phenotype (%) [1]: 7.69% and 10.67% | Population Mitotic Cells (%) [1]: 85.19% and 77.27% | Population Normal (%) [1]: 100% | Population Pyknosed Nuclei (%) [1]: 15% and 12.02% | Population Tubulin-Different-Phenotype (%) [1]: 20% and 22.67% | Total Cell Count [1]: 180 and 183 | Population Apoptotic (%) [2]: 46.51% and 79.49% | Population Fragmented Nuclei (%) [2]: 20.25% and 27.83% | Population Healthy Nuclei (%) [2]: 53.37% and 53.77% | Population Hoechst High Intensity Objects (%) [2]: 0% | Population Membrane Permeable-Phenotype (%) [2]: 25.29% and 34.21% | Population Mitochondria Different-Phenotype (%) [2]: 17.24% and 20.18% | Population Mitotic Cells (%) [2]: 53.49% and 20.51% | Population Normal (%) [2]: 100% | Population Pyknosed Nuclei (%) [2]: 26.38% and 18.4% | Population Tubulin-Different-Phenotype (%) [2]: 36.78% and 78.07% | Total Cell Count [2]: 163 and 212 | Population Apoptotic (%) [3]: 18.18% and 31.25% | Population Fragmented Nuclei (%) [3]: 18.48% and 9.2% | Population Healthy Nuclei (%) [3]: 75.54% and 81.61% | Population Hoechst High Intensity Objects (%) [3]: 0% | Population Membrane Permeable-Phenotype (%) [3]: 9.35% and 5.63% | Population Mitochondria Different-Phenotype (%) [3]: 5.76% and 6.34% | Population Mitotic Cells (%) [3]: 81.82% and 68.75% | Population Normal (%) [3]: 100% | Population Pyknosed Nuclei (%) [3]: 5.98% and 9.2% | Population Tubulin-Different-Phenotype (%) [3]: 17.99% and 28.87% | Total Cell Count [3]: 184 and 174 | Population Apoptotic (%) [4]: 39.13% and 90.32% | Population Fragmented Nuclei (%) [4]: 24.36% and 32.26% | Population Healthy Nuclei (%) [4]: 46.15% and 39.17% | Population Hoechst High Intensity Objects (%) [4]: 0% | Population Normal (%) [4]: 100% | Population Pyknosed Nuclei (%) [4]: 29.49% and 28.57% | Population Tubulin-Different-Phenotype (%) [4]: 31.94% and 67.06% | Total Cell Count [4]: 156 and 217 | Population Fragmented Nuclei (%) [5]: 18.54% and 6.41% | Population Healthy Nuclei (%) [5]: 75.28% and 89.74% | Population Hoechst High Intensity Objects (%) [5]: 0% | Population Membrane Permeable-Phenotype (%) [5]: 1.49% and 7.14% | Population Normal (%) [5]: 100% | Population Pyknosed Nuclei (%) [5]: 6.18% and 3.85% | Population Tubulin-Different-Phenotype (%) [5]: 14.18% and 30.71% | Total Cell Count [5]: 178 and 156 | Population Apoptotic (%) [6]: 36.84% and 83.78% | Population Fragmented Nuclei (%) [6]: 23.6% and 31.34% | Population Healthy Nuclei (%) [6]: 64.6% and 51.61% | Population Hoechst High Intensity Objects (%) [6]: 0% | Population Mitochondria Different-Phenotype (%) [6]: 26.92% and 25% | Population Normal (%) [6]: 100% | Population Pyknosed Nuclei (%) [6]: 11.8% and 17.05% | Total Cell Count [6]: 161 and 217
